# This excerpt belongs to a sample that is enriched for hits.
# G6PDH CS: L. mesenteroides G6PDH inhibition counter-screen; Purified L. mesenteroides G6PDH, diaphorase/resazurin coupled fluorescence, 45 min; AID 1020; 200,000 tested, 0.12% active; inhibition, % at 5 µM
# Lmaj promast: inhibitors of Leishmania major promastigote growth; Leishmania major promastigotes, resazurin fluorescence viability; inhibition, % at 10 µM; 200,000 tested, 9% active; AID 1063;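 further: promastigotes grown with compound for 44 hours at 28 °C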
# PfGluPho inh: PfG6PD (Plasmodium falciparum) enzyme inhibition; AID 504690; inhibition, % at 20 µM; 350,000 tested, 0.78% active; PfGluPho enzyme, NADPH resazurin-diaphorase fluorescence;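 active means inhibition reaching at least a set limit at 20 µM in the primary screen, cut at about 59% in these data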;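 further: 0% = DMSO wells with substrate and 100% = DMSO wells lacking glucose-6-phosphate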
# Diaph inh CS: inhibits diaphorase or chemically oxidizes, flagging diaphorase assay artifacts | diaphorase resazurin-to-resorufin fluorescence, NADH, 16 min; bacterial (C. kluyveri) enzyme, not human | inhibition, % at 20 µM | 190,000 tested, 0.69% active;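 active means primary screen inhibition at 20 µM above a set limit, cut at about 50% in these data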;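 further: plate controls were DMSO with full reaction for no effect and wells lacking NADH for full effect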
#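 material = Clostridium kluyveri diaphorase enzyme | amount = 0.14 U/mL diaphorase, enzyme working solution | schedule = incubation 16 min, room temperature | detection = fluorescence of resorufin formed from resazurin, Ex 544/Em 590 nm | benchmarks = positive control minus NADH, DMSO neutral control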
# Diaph act CS: counter-screen for diaphorase-based assays: diaphorase activators and chemical reducers | Diaphorase/resazurin coupled assay, resorufin fluorescence, 16 min; hits give high values; 1 = vehicle wells, 0 = NADH-free wells | activation factor at 20 µM | 190,000 tested, 0.005% active | AID 1229;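 active means diaphorase activity raised at least twofold by the compound at 20 µM; inactive means activation factor below 2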
#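 test system = bacterial diaphorase enzyme (C. kluyveri) | quantity = enzyme 0.07 U/mL final | reagent = NADH substrate 0.114 mM plus resazurin dye 0.1 mM, final | incubation = 16 min enzyme reaction, ambient temperature | buffer or medium = HEPES pH 7.4 buffer with MgCl2 and Tween 20 | signal = fluorescence of resorufin, 544 nm excitation, 590 nm emission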
# DTT redox prof: compounds producing H2O2 with reducing agent – biochemical, NIH compound library profiling, artefact control for MLSCN library redox annotation, primary screen | DTT-dependent redox cycling H2O2, phenol red/HRP absorbance; 100% = 100 µM peroxide control, 0% = buffer | activation, % at 10 µM | 200,000 tested, 0.03% active | AID 878;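 active means activation of at least 50% relative to the plate's high and low controls in the primary single-dose screen; inactive means activation below 50%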;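 further: compound incubated with DTT at 0.8 mM final as the reducing agent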
# Active calls of the source: *; . = not tested or not shown. Unless noted, no stated cut-off is given here; in the data, active means inhibition above about 50%; inactive means the rest.
SMILES,G6PDH CS,Lmaj promast,PfGluPho inh,Diaph inh CS,Diaph act CS,DTT redox prof
O=C(Nc1cccc(S(=O)(=O)N2CCCCC2)c1)c1cnccn1,14,87*,2,2,1,0
CCNC(=S)N(CCc1c(C)[nH]c2ccc(F)cc12)Cc1cccnc1,.,.,-3,.,.,.
O=C(Nc1nnc(-c2ccccn2)o1)c1cccc(Cl)c1,7,51*,-3,7,0.9,0
CCN(C(=O)c1c(C)cc(=O)oc1C)c1ccc2c(c1)OCO2,11,-1,-1,8,0.9,-4
COc1ccccc1C(=O)NC(=S)NNC(=O)c1sc2ccccc2c1Cl,2,90*,-26,-3,1,0
O=C(/C=C/c1ccc(F)cc1)Nc1cc(S(=O)(=O)N2CCOCC2)ccc1N1CCCC1,-10,6,-12,9,0.9,0
Cc1ccc2c(C)c(C(=O)N(Cc3ccccc3)C3CCS(=O)(=O)C3)oc2c1 (centres undefined),.,.,1,.,.,.
O=C(O)c1cnn(-c2ccccc2)c1-n1cccc1,8,-5,38,2,1,-1
CSc1cccc(NC(=S)N2CCC(N(C)C3CCCCCC3)CC2)c1,7,88*,8,4,1,-1
O=C1/C(=C\c2ccco2)SC(=S)N1C1CCS(=O)(=O)C1 (centres undefined),.,.,34,.,.,.
COc1cccc(CC(=O)Nc2cc(S(=O)(=O)N3CCOCC3)ccc2OC)c1,.,.,-12,.,.,.
CCc1nn2c(=O)cc(COc3ccc(/C=C4\C(=N)N5N=C(CC(C)C)SC5=NC4=O)cc3)nc2s1,.,.,-23,.,.,.
C#CCOCCOCCOCCNc1nc(N2CCN(C(=O)CCCCCCCCCCNC(=O)[C@H](CCCCN)n3cc(CCCC(=O)O)nn3)CC2)nc(N2CCN(C(=O)CCCCCCCCCCNC(=O)[C@@H]([C@H](C)O)n3cc(C)nn3)CC2)n1,.,.,9,.,.,.
COC(=O)c1c(NC(=O)Cc2ccccc2)sc2c1CCN(C(C)C)C2,.,.,-11,.,.,.
O=c1c2ccccc2nc(SCCN2CCCCC2)n1CCc1ccccc1,9,86*,-1,.,.,0
Nc1nc(=S)c2ncn(C3OC(CO)CC3O)c2[nH]1 (centres undefined),.,.,43,.,.,.
COc1ccc(NS(=O)(=O)c2cccc(C(=O)NNC(=O)c3ccc(=O)[nH]c3)c2)cc1,.,.,-8,.,.,.
CCN(Cc1ccccc1)S(=O)(=O)c1cc(C(=O)NC2CCCCCC2)ccc1OC,0,95*,-3,12,0.9,1
CCCn1c(=N)n(CC(=O)c2ccc(Cl)cc2)c2ccccc21,.,.,30,.,.,.
Cc1ccc(C(=O)N/C(=C\c2ccccc2F)c2nc(=S)[nH][nH]2)cc1,4,45,1,51*,0.5,-2
Cc1ccc(S(=O)(=O)CC#CCOC(=O)c2ccc([N+](=O)[O-])cc2)cc1,2,100*,.,27,0.7,2
CC1(C)C2CC=C(/C=N/NC(=S)NCCc3ccccc3)C1C2 (centres undefined),1,87*,19,11,0.9,-1
CCn1c2ccccc2c2nnc(SCc3cc(=O)n4ccsc4n3)nc21,2,.,.,77*,0.2,.
N#Cc1ccc(OCc2noc(-c3ccsc3)n2)cc1,.,.,2,.,.,.
COc1cc2c(cc1NC(=O)CSc1nc3ccc(C)cc3[nH]1)oc1ccccc12,1,65*,.,8,0.9,1
SMILES,G6PDH CS,Lmaj promast,PfGluPho inh,Diaph inh CS,Diaph act CS,DTT redox prof
COc1ccc(-n2c(-c3ccc(Cl)cc3)c[nH]c2=S)cc1,.,.,48,.,.,.
CCc1c(C)nc2cc(-c3cc(OC)cc(OC)c3)nn2c1N1CCN(CCN2CCOCC2)CC1,2,88*,9,-22,1.2,-1
COc1ccc(C2NC(c3ccc(OC)cc3)C(c3ccccc3)C(=O)C2c2ccccc2)cc1 (centres undefined),-12,98*,17,17,0.8,0
CCOC(=O)c1cccnc1SCC(=O)Nc1ccc(C)cc1,-4,2,4,13,0.9,1
C#CCN(C[C@H]1[C@H](OC(=O)NCc2ccccc2F)[C@H](OC(=O)NCc2ccccc2F)C[C@@H](C(=O)OC)[C@H]1C(=O)OC)S(=O)(=O)c1ccc(C)cc1,.,.,7,.,.,.
CC1Sc2ccc(S(=O)(=O)CCC(=O)NC3CCCC(C)C3C)cc2NC1=O (centres undefined),.,.,0,.,.,.
O=C(COC(=O)c1ccc(F)c(S(=O)(=O)N2CCOCC2)c1)Nc1ccc(Cl)cn1,.,.,-17,.,.,.
COc1ccc(/C=C/C(=O)OCC(=O)Nc2ccc3[nH]c(=O)[nH]c3c2)cc1OC,.,.,1,.,.,.
CCOC(=O)c1sc2nc(N3CCOCC3)c3c(c2c1N)CCC3,3,22,9,9,0.9,0
CN1CCn2cnc(C(=O)N[C@@H](Cc3ccccc3)C(=O)OC(C)(C)C)c2C1=O,.,.,11,.,.,.
CCCOc1ccc(NC(=O)CC2C(=O)N(CC)C(=S)N2CCNC(C)=O)cc1 (centres undefined),4,-8,4,13,0.9,0
Cc1ccc2cc(CCNC(=O)c3ccc(C)c([N+](=O)[O-])c3)c(=O)[nH]c2c1,-2,-1,-44,59*,0.4,0
Cc1cc(C)c(C)c(S(=O)(=O)NC(C)C(=O)O)c1C (centres undefined),.,.,-3,.,.,.
CC(/C=C/c1ccccc1)=N/NC(=O)CNC(=O)c1ccccc1F,6,1,-11,-2,1,-1
Cc1cc(C)c2oc(-c3ccc(C)c(NC(=S)NC(=O)/C=C/c4ccco4)c3)nc2c1,-17,71*,3,4,1,-1
O=C(/C(=N/N=C/c1ccc(O)c(O)c1O)c1ccccc1)c1ccccc1,20,-6,-7,62*,0.4,0
O=Cc1c[nH]c2ccc(S(=O)(=O)N3CCOCC3)cc12,4,-6,-7,16,0.8,0
C=CCNC(=O)/C(C#N)=C/c1c(C)nn(-c2ccc(Cl)cc2)c1Cl,-11,89*,-2,13,0.9,1
Cc1cccc(OCCOC(=O)Nc2ccccc2)c1,6,-8,3,16,0.8,0
COc1ccc(-c2nn(-c3ccccc3)cc2CNC[C@H]2O[C@@H](n3cnc4c(N)ncnc43)[C@H](O)[C@@H]2O)cc1,.,.,15,.,.,.
CSc1ccc(CN2CCN(C(=O)c3ccc([N+](=O)[O-])cc3)CC2)cc1,8,69*,7,16,0.8,1
O=C(CCN1CCC(c2ccccc2)C1)c1ccc2c(c1)OCCO2 (centres undefined),-9,101*,8,11,0.9,0
O=C(CC1SC(=O)N(c2ccccc2)C1=O)Nc1ccccc1 (centres undefined),4,-2,17,-3,1,1
